# Results taken from ChEMBL document CHEMBL4138126, “Synthesis, antiproliferative, anti-tubulin activity, and docking study of new 1,2,4-triazoles as potential combretastatin analogues” (Eur J Med Chem, 2017).
# pIC50: −log10 of the molar value.
# Experiments:
# SK-MEL-2 = assay: Growth inhibition of human SK-MEL-2 cells assessed as cell growth at 10 uM after 48 hrs by sulforhodamine B assay; type: functional; details: SK-MEL-2, 48 h, read-out: Activity
# In short: (§1)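 NCI 60-cell-line panel screen (nine cancer types). Compounds added at single concentration 10^-5 M, cultures incubated 48 h; growth inhibition percentages reported.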
# A498 = assay: Growth inhibition of human A498 cells assessed as cell growth at 10 uM after 48 hrs by sulforhodamine B assay; type: functional; details: A498, 48 h, read-out: Activity; in short: as §1
# KM12 = assay: Growth inhibition of human KM12 cells assessed as cell growth at 10 uM after 48 hrs by sulforhodamine B assay; type: functional; details: KM12, 48 h, read-out: Activity; in short: as §1
# SW-620 = assay: Growth inhibition of human SW620 cells assessed as cell growth at 10 uM after 48 hrs by sulforhodamine B assay; type: functional; details: SW-620, 48 h, read-out: Activity
# In short: (§2)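 NCI 60-cell-line panel from nine tumour types (leukaemia, lung, colon, CNS, melanoma, ovarian, renal, prostate, breast). Each compound was added at one single concentration, and cultures were incubated for 48 h. Results are reported as percent growth inhibition.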
# SK-OV-3 = assay: Growth inhibition of human SKOV3 cells assessed as cell growth at 10 uM after 48 hrs by sulforhodamine B assay; type: functional; details: SK-OV-3, 48 h, read-out: Activity; in short: as §1
# OVCAR-3 = assay: Growth inhibition of human OVCAR3 cells assessed as cell growth at 10 uM after 48 hrs by sulforhodamine B assay; type: functional; details: OVCAR-3, 48 h, read-out: Activity; in short: as §1
# OVCAR-4 = assay: Growth inhibition of human OVCAR4 cells assessed as cell growth at 10 uM after 48 hrs by sulforhodamine B assay; type: functional; details: OVCAR-4, 48 h, read-out: Activity; in short: as §1
# SF-295 = assay: Growth inhibition of human SF295 cells assessed as cell growth at 10 uM after 48 hrs by sulforhodamine B assay; type: functional; details: SF-295, 48 h, read-out: Activity; in short: as §1
# M14 = assay: Growth inhibition of human M14 cells assessed as cell growth at 10 uM after 48 hrs by sulforhodamine B assay; type: functional; details: M14, 48 h, read-out: Activity; in short: as §1
# OVCAR-5 = assay: Growth inhibition of human OVCAR5 cells assessed as cell growth at 10 uM after 48 hrs by sulforhodamine B assay; type: functional; details: OVCAR-5, 48 h, read-out: Activity; in short: as §1
# SNB-19 = assay: Growth inhibition of human SNB19 cells assessed as cell growth at 10 uM after 48 hrs by sulforhodamine B assay; type: functional; details: SNB-19, 48 h, read-out: Activity; in short: as §2
# T47D = assay: Growth inhibition of human T47D cells assessed as cell growth at 10 uM after 48 hrs by sulforhodamine B assay; type: functional; details: read-out: Activity; in short: as §2
# HCT-15 = assay: Growth inhibition of human HCT15 cells assessed as cell growth at 10 uM after 48 hrs by sulforhodamine B assay; type: functional; details: HCT-15, 48 h, read-out: Activity; in short: as §1
# RPMI-8226 = assay: Growth inhibition of human RPMI8226 cells assessed as cell growth at 10 uM after 48 hrs by sulforhodamine B assay; type: functional; details: RPMI-8226, 48 h, read-out: Activity; in short: as §1
# 786-0 = assay: Growth inhibition of human 786-0 cells assessed as cell growth at 10 uM after 48 hrs by sulforhodamine B assay; type: functional; details: 786-0, 48 h, read-out: Activity; in short: as §1
# NCI/ADR-RES = assay: Growth inhibition of human NCI-ADR-RES cells assessed as cell growth at 10 uM after 48 hrs by sulforhodamine B assay; type: functional; details: read-out: Activity; in short: as §1
# NCI-H23 = assay: Growth inhibition of human NCI-H23 cells assessed as cell growth at 10 uM after 48 hrs by sulforhodamine B assay; type: functional; details: NCI-H23, 48 h, read-out: Activity; in short: as §1
# HT-29 = assay: Growth inhibition of human HT-29 cells assessed as cell growth at 10 uM after 48 hrs by sulforhodamine B assay; type: functional; details: HT-29, 48 h, read-out: Activity; in short: as §1
# Malme-3M = assay: Growth inhibition of human MALME-3M cells assessed as cell growth at 10 uM after 48 hrs by sulforhodamine B assay; type: functional; details: read-out: Activity; in short: as §1
# PC-3 = assay: Growth inhibition of human PC3 cells assessed as cell growth at 10 uM after 48 hrs by sulforhodamine B assay; type: functional; details: PC-3, 48 h, read-out: Activity; in short: as §1
# SNB-75 = assay: Growth inhibition of human SNB75 cells assessed as cell growth at 10 uM after 48 hrs by sulforhodamine B assay; type: functional; details: SNB-75, 48 h, read-out: Activity; in short: as §2
# CCRF-CEM = assay: Growth inhibition of human CCRF-CEM cells assessed as cell growth at 10 uM after 48 hrs by sulforhodamine B assay; type: functional; details: read-out: Activity; in short: as §1
# RXF 393 = assay: Growth inhibition of human RXF393 cells assessed as cell growth at 10 uM after 48 hrs by sulforhodamine B assay; type: functional; details: RXF 393, 48 h, read-out: Activity; in short: as §1
# MCF7 = assay: Growth inhibition of human MCF7 cells assessed as cell growth at 10 uM after 48 hrs by sulforhodamine B assay; type: functional; details: MCF7, 48 h, read-out: Activity; in short: as §1
# DU-145 = assay: Growth inhibition of human DU145 cells assessed as cell growth at 10 uM after 48 hrs by sulforhodamine B assay; type: functional; details: DU-145, 48 h, read-out: Activity; in short: as §1
# NCI-H522 = assay: Growth inhibition of human NCI-H522 cells assessed as cell growth at 10 uM after 48 hrs by sulforhodamine B assay; type: functional; details: NCI-H522, 48 h, read-out: Activity; in short: as §1
# SF-539 = assay: Growth inhibition of human SF539 cells assessed as cell growth at 10 uM after 48 hrs by sulforhodamine B assay; type: functional; details: SF-539, 48 h, read-out: Activity; in short: as §1
# LOX IMVI = assay: Growth inhibition of human LOXIMVI cells assessed as cell growth at 10 uM after 48 hrs by sulforhodamine B assay; type: functional; details: read-out: Activity; in short: as §1
# HOP-92 = assay: Growth inhibition of human HOP92 cells assessed as cell growth at 10 uM after 48 hrs by sulforhodamine B assay; type: functional; details: HOP-92, 48 h, read-out: Activity; in short: as §1
# HepG2 = assay: Cytotoxicity in human HepG2 cells assessed as reduction in cell viability incubated for 48 hrs by MTT assay; type: functional, cell-based; details: HepG2, 48 h
# In short: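 HepG2 and HL60 (ATCC) grown in DMEM with 10% FBS, 2 mM L-glutamine, penicillin/streptomycin, amphotericin B at 37 °C, 5% CO2. Samples dissolved in DMSO, diluted thousandfold in assay. Cells seeded in serum-free medium, treated with serial concentrations 48 h; MTT 4 h, formazan dissolved in acidified isopropanol, A570. Triplicates averaged; viability relative to untreated/vehicle control.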
# NCI-H226 = assay: Growth inhibition of human NCI-H226 cells assessed as cell growth at 10 uM after 48 hrs by sulforhodamine B assay; type: functional; details: NCI-H226, 48 h, read-out: Activity; in short: as §1
# MDA-MB-435 = assay: Growth inhibition of human MDA-MB-435 cells assessed as cell growth at 10 uM after 48 hrs by sulforhodamine B assay; type: functional; details: MDA-MB-435, 48 h, read-out: Activity; in short: as §1
SMILES,growth at 10 µM (SK-MEL-2),growth at 10 µM (A498),growth at 10 µM (KM12),growth at 10 µM (SW-620),growth at 10 µM (SK-OV-3),growth at 10 µM (OVCAR-3),growth at 10 µM (OVCAR-4),growth at 10 µM (SF-295),growth at 10 µM (M14),growth at 10 µM (OVCAR-5),growth at 10 µM (SNB-19),growth at 10 µM (T47D),growth at 10 µM (HCT-15),growth at 10 µM (RPMI-8226),growth at 10 µM (786-0),growth at 10 µM (NCI/ADR-RES),growth at 10 µM (NCI-H23),growth at 10 µM (HT-29),growth at 10 µM (Malme-3M),growth at 10 µM (PC-3),also measured
CCOc1ccc(-n2nc(C(=O)NCc3cccc(OC)c3)nc2-c2cc(OC)c(OC)c(OC)c2)cc1,90%,98.1%,96.4%,108%,85.8%,93.5%,98.9%,90.3%,92.9%,120%,90.1%,69.8%,90%,84.3%,90.2%,82.5%,94.3%,73.5%,97.7%,78.4%,growth at 10 µM (SNB-75): 53.2%; growth at 10 µM (CCRF-CEM): 94.2%; growth at 10 µM (RXF 393): 92.5%; growth at 10 µM (MCF7): 84.1%; growth at 10 µM (DU-145): 107%; growth at 10 µM (NCI-H522): 58.7%; growth at 10 µM (SF-539): 88.9%; growth at 10 µM (LOX IMVI): 88.9%; growth at 10 µM (HOP-92): 95.6%; pIC50 (HepG2): 5.72; growth at 10 µM (NCI-H226): 89.4%; growth at 10 µM (MDA-MB-435): 92.5%
CCOc1ccc(-n2nc(C(=O)Nc3cccc(OC)c3)nc2-c2cc(OC)c(OC)c(OC)c2)cc1,86.9%,78.8%,71.2%,99.7%,96.5%,78.7%,75.1%,68.5%,83.7%,95.5%,83.9%,58.5%,74.3%,27.9%,84.8%,77.5%,85.9%,78.3%,91.7%,59%,growth at 10 µM (SNB-75): 68.1%; growth at 10 µM (CCRF-CEM): 51.9%; growth at 10 µM (RXF 393): 90.2%; growth at 10 µM (MCF7): 83.5%; growth at 10 µM (DU-145): 94.8%; growth at 10 µM (NCI-H522): 57.9%; growth at 10 µM (SF-539): 90.2%; growth at 10 µM (LOX IMVI): 80.8%; growth at 10 µM (HOP-92): 67.2%; pIC50 (HepG2): 4.43; growth at 10 µM (NCI-H226): 77.3%; growth at 10 µM (MDA-MB-435): 86.8%
CCOc1ccc(-n2nc(C(=O)Nc3ccccc3OC)nc2-c2cc(OC)c(OC)c(OC)c2)cc1,81.9%,83.8%,96.2%,100%,88.8%,95.6%,72.9%,84.8%,92.8%,82.4%,88.5%,50.2%,80.8%,68.2%,79.1%,85.3%,97.8%,74%,99.8%,65.5%,growth at 10 µM (SNB-75): 66.6%; growth at 10 µM (CCRF-CEM): 94%; growth at 10 µM (RXF 393): 88.4%; growth at 10 µM (MCF7): 77.4%; growth at 10 µM (DU-145): 95.6%; growth at 10 µM (NCI-H522): 69.2%; growth at 10 µM (SF-539): 85.7%; growth at 10 µM (LOX IMVI): 92.2%; growth at 10 µM (HOP-92): 86.8%; growth at 10 µM (NCI-H226): 82.3%; growth at 10 µM (MDA-MB-435): 86.9%
CCOc1ccc(-n2nc(C(=O)Nc3ccc(F)c(F)c3F)nc2-c2cc(OC)c(OC)c(OC)c2)cc1,84.1%,88.7%,96%,103%,85%,91.6%,78.8%,93%,93.9%,81.5%,88.3%,65.7%,64.3%,87.2%,79.6%,88.6%,97.5%,87.8%,86.9%,71.6%,growth at 10 µM (SNB-75): 68.3%; growth at 10 µM (RXF 393): 89.9%; growth at 10 µM (MCF7): 79.5%; growth at 10 µM (DU-145): 105%; growth at 10 µM (NCI-H522): 71.5%; growth at 10 µM (SF-539): 87.9%; growth at 10 µM (LOX IMVI): 94%; growth at 10 µM (HOP-92): 84.9%; pIC50 (HepG2): 4.97; growth at 10 µM (NCI-H226): 91.2%; growth at 10 µM (MDA-MB-435): 90%
